According to ChEMBL document CHEMBL2424583, “Structure-activity relationship and in vitro and in vivo evaluation of the potent cytotoxic anti-microtubule agent N-(4-methoxyphenyl)-N,2,6-trimethyl-6,7-dihydro-5H-cyclopenta[d]pyrimidin-4-aminium chloride and its analogues as antitumor agents” (J Med Chem, 2013):

What was measured:
[1] = target: T1, Tubulin (Sus scrofa) (UniProt P02554+P02550); experiment: Displacement of [3H]-colchicine from pig brain tubulin at 5 uM after 10 mins by scintillation counting analysis relative to control
T1 sequence (P02550 whole entry, looked up): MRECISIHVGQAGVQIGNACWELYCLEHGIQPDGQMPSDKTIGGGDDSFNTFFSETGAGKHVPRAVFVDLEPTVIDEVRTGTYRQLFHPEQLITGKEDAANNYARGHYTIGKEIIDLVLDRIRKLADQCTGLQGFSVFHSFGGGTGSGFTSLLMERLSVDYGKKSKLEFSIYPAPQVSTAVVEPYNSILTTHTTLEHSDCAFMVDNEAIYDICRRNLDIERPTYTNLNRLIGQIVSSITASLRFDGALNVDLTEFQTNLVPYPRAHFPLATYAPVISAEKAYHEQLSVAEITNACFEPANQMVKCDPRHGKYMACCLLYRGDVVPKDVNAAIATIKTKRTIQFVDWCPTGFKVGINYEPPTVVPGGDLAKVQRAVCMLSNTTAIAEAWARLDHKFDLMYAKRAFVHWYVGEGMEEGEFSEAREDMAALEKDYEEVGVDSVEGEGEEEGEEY
T1 sequence (P02554 whole entry, looked up): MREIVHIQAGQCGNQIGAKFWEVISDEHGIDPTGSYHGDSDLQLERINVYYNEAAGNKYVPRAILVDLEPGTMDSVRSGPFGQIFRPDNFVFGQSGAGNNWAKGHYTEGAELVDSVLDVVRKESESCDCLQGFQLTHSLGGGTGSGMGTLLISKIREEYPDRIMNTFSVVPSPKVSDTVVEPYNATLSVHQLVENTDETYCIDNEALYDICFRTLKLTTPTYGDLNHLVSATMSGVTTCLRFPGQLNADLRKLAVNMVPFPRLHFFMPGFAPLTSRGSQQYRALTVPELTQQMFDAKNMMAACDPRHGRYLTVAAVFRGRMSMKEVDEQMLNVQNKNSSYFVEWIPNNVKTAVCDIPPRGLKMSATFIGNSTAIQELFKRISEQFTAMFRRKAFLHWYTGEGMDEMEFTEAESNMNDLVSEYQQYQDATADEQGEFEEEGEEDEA

[2] = target: T1, Tubulin (Sus scrofa); experiment: Displacement of [3H]-colchicine from pig brain tubulin at 1 uM after 10 mins by scintillation counting analysis relative to control
[3] = system: MDA-MB-468; experiment: Cytotoxicity against human MDA-MB-468 cells assessed as growth inhibition after 48 hrs by SRB assay; assay type: functional; details: MDA-MB-468, 48 h
[4] = system: Hs-578T; experiment: Cytotoxicity against human Hs578T cells assessed as growth inhibition after 48 hrs by SRB assay; assay type: functional
[5] = system: BT-549; experiment: Cytotoxicity against human BT549 cells assessed as growth inhibition after 48 hrs by SRB assay; assay type: functional; details: BT-549, 48 h
[6] = system: MDA-MB-231; experiment: Cytotoxicity against human MDA-MB-231 cells assessed as growth inhibition after 48 hrs by SRB assay; assay type: functional; details: MDA-MB-231, 48 h
[7] = system: MCF7; experiment: Cytotoxicity against human MCF7 cells assessed as growth inhibition after 48 hrs by SRB assay; assay type: functional; details: MCF7, 48 h
[8] = system: UO-31; experiment: Cytotoxicity against human UO31 cells assessed as growth inhibition after 48 hrs by SRB assay; assay type: functional; details: UO-31, 48 h
[9] = system: TK-10; experiment: Cytotoxicity against human TK10 cells assessed as growth inhibition after 48 hrs by SRB assay; assay type: functional; details: TK-10, 48 h
[10] = system: SN12C; experiment: Cytotoxicity against human SN12C cells assessed as growth inhibition after 48 hrs by SRB assay; assay type: functional
[11] = system: RXF 393; experiment: Cytotoxicity against human RXF393 cells assessed as growth inhibition after 48 hrs by SRB assay; assay type: functional; details: RXF 393, 48 h
[12] = system: ACHN; experiment: Cytotoxicity against human ACHN cells assessed as growth inhibition after 48 hrs by SRB assay; assay type: functional
[13] = system: A498; experiment: Cytotoxicity against human A498 cells assessed as growth inhibition after 48 hrs by SRB assay; assay type: functional; details: A498, 48 h
[14] = system: 786-0; experiment: Cytotoxicity against human 786-0 cells assessed as growth inhibition after 48 hrs by SRB assay; assay type: functional; details: 786-0, 48 h
[15] = system: SK-OV-3; experiment: Cytotoxicity against human SKOV3 cells assessed as growth inhibition after 48 hrs by SRB assay; assay type: functional; details: SK-OV-3, 48 h
[16] = Cytotoxicity against human NCI-ADR-RES cells assessed as growth inhibition after 48 hrs by SRB assay; assay type: functional
[17] = system: OVCAR-8; experiment: Cytotoxicity against human OVCAR8 cells assessed as growth inhibition after 48 hrs by SRB assay; assay type: functional; details: OVCAR-8, 48 h
[18] = system: OVCAR-4; experiment: Cytotoxicity against human OVCAR4 cells assessed as growth inhibition after 48 hrs by SRB assay; assay type: functional; details: OVCAR-4, 48 h
[19] = system: OVCAR-3; experiment: Cytotoxicity against human OVCAR3 cells assessed as growth inhibition after 48 hrs by SRB assay; assay type: functional; details: OVCAR-3, 48 h
[20] = system: UACC-62; experiment: Cytotoxicity against human UACC62 cells assessed as growth inhibition after 48 hrs by SRB assay; assay type: functional; details: UACC-62, 48 h
[21] = system: SK-MEL-28; experiment: Cytotoxicity against human SK-MEL-28 cells assessed as growth inhibition after 48 hrs by SRB assay; assay type: functional; details: SK-MEL-28, 48 h
[22] = system: SK-MEL-2; experiment: Cytotoxicity against human SK-MEL-2 cells assessed as growth inhibition after 48 hrs by SRB assay; assay type: functional; details: SK-MEL-2, 48 h
[23] = system: MDA-MB-435; experiment: Cytotoxicity against human MDA-MB-435 cells assessed as growth inhibition after 48 hrs by SRB assay; assay type: functional; details: MDA-MB-435, 48 h
[24] = system: U-251; experiment: Cytotoxicity against human U251 cells assessed as growth inhibition after 48 hrs by SRB assay; assay type: functional; details: U-251, 48 h
[25] = system: SNB-75; experiment: Cytotoxicity against human SNB75 cells assessed as growth inhibition after 48 hrs by SRB assay; assay type: functional; details: SNB-75, 48 h
[26] = system: SF-539; experiment: Cytotoxicity against human SF539 cells assessed as growth inhibition after 48 hrs by SRB assay; assay type: functional; details: SF-539, 48 h
[27] = system: SF-268; experiment: Cytotoxicity against human SF268 cells assessed as growth inhibition after 48 hrs by SRB assay; assay type: functional; details: SF-268, 48 h
[28] = system: SW-620; experiment: Cytotoxicity against human SW620 cells assessed as growth inhibition after 48 hrs by SRB assay; assay type: functional; details: SW-620, 48 h
[29] = system: KM12; experiment: Cytotoxicity against human KM12 cells assessed as growth inhibition after 48 hrs by SRB assay; assay type: functional; details: KM12, 48 h
[30] = system: HCT-15; experiment: Cytotoxicity against human HCT15 cells assessed as growth inhibition after 48 hrs by SRB assay; assay type: functional; details: HCT-15, 48 h
[31] = system: HCT-116; experiment: Cytotoxicity against human HCT116 cells assessed as growth inhibition after 48 hrs by SRB assay; assay type: functional; details: HCT-116, 48 h
[32] = system: HCC 2998; experiment: Cytotoxicity against human HCC2998 cells assessed as growth inhibition after 48 hrs by SRB assay; assay type: functional; details: HCC 2998, 48 h
[33] = system: NCI-H522; experiment: Cytotoxicity against human NCI-H522 cells assessed as growth inhibition after 48 hrs by SRB assay; assay type: functional; details: NCI-H522, 48 h
[34] = system: COLO 205; experiment: Cytotoxicity against human COLO205 cells assessed as growth inhibition after 48 hrs by SRB assay; assay type: functional; details: COLO 205, 48 h
[35] = system: NCI-H460; experiment: Cytotoxicity against human NCI-H460 cells assessed as growth inhibition after 48 hrs by SRB assay; assay type: functional; details: NCI-H460, 48 h
[36] = system: NCI-H23; experiment: Cytotoxicity against human NCI-H23 cells assessed as growth inhibition after 48 hrs by SRB assay; assay type: functional; details: NCI-H23, 48 h
[37] = system: NCI-H226; experiment: Cytotoxicity against human NCI-H226 cells assessed as growth inhibition after 48 hrs by SRB assay; assay type: functional; details: NCI-H226, 48 h
[38] = system: HOP-92; experiment: Cytotoxicity against human HOP92 cells assessed as growth inhibition after 48 hrs by SRB assay; assay type: functional; details: HOP-92, 48 h
[39] = Cytotoxicity against human EKVX cells assessed as growth inhibition after 48 hrs by SRB assay; assay type: functional
[40] = system: A549; experiment: Cytotoxicity against human A549 cells assessed as growth inhibition after 48 hrs by SRB assay; assay type: functional; details: A549, 48 h
[41] = system: SR; experiment: Cytotoxicity against human SR cells assessed as growth inhibition after 48 hrs by SRB assay; assay type: functional
[42] = system: MOLT-4; experiment: Cytotoxicity against human MOLT4 cells assessed as growth inhibition after 48 hrs by SRB assay; assay type: functional; details: MOLT-4, 48 h
[43] = system: HL-60(TB); experiment: Cytotoxicity against human HL-60(TB) cells assessed as growth inhibition after 48 hrs by SRB assay; assay type: functional; details: HL-60, 48 h
[44] = system: SK-OV-3; experiment: Antiproliferative activity against human SKOV3 cells after 48 hrs by SRB assay; assay type: functional, cell-based; details: SK-OV-3, 48 h
Method in brief: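 Isogenic pairs: parental SK-OV-3 alongside its Pgp-overexpressing subline MDR-M6-6, and parental HeLa alongside βIII-tubulin-transfected HeLa. Antiproliferative IC50 measured by sulforhodamine B assay, averaged from at least three independent experiments ± SD. Relative resistance is the transduced-line IC50 divided by the parental-line IC50.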

With `COc1ccc(N(C)c2nc(C)nc3c2CCC3)cc1.Cl` the inhibition [1] was 92%, the inhibition [2] was 70% and the GI50 [3] was under 10 nM. The GI50 [4] was under 10 nM, the GI50 [5] was 21.8 nM and the GI50 [6] was 25.9 nM. The GI50 [7] was under 10 nM, the GI50 [8] was 46.1 nM and the GI50 [9] was 42.7 nM. It also gave a GI50 [10] of 33 nM, a GI50 [11] of under 10 nM and a GI50 [12] of under 10 nM. It also gave a GI50 [13] of under 10 nM, a GI50 [14] of 17.8 nM and a GI50 [15] of 14.6 nM. For the same molecule, the GI50 [16] was under 10 nM, the GI50 [17] was 21.8 nM and the GI50 [18] was 22.9 nM. For the same molecule, the GI50 [19] was under 10 nM, the GI50 [20] was under 10 nM and the GI50 [21] was under 10 nM. For the same molecule, the GI50 [22] was 11.9 nM, the GI50 [23] was under 10 nM and the GI50 [24] was under 10 nM. For the same molecule, the GI50 [25] was under 10 nM, the GI50 [26] was under 10 nM and the GI50 [27] was 13.9 nM. The GI50 [28] was under 10 nM, the GI50 [29] was under 10 nM and the GI50 [30] was under 10 nM. For the same molecule, the GI50 [31] was under 10 nM, the GI50 [32] was 16.4 nM and the GI50 [33] was under 10 nM. It also gave a GI50 [34] of under 10 nM, a GI50 [35] of 10.3 nM and a GI50 [36] of 22.3 nM. The GI50 [37] was 34.7 nM, the GI50 [38] was 16 nM and the GI50 [39] was 34.8 nM. The GI50 [40] was 15 nM, the GI50 [41] was under 10 nM and the GI50 [42] was 27.8 nM. For the same molecule, the GI50 [43] was under 10 nM and the IC50 [44] was 11.3 nM.
`COc1ccc(N(C)c2nc(C)nc3c2CC(C)C3)cc1.Cl` (racemic) showed an inhibition (INH) [1] of 84%, an inhibition [2] of 60% and a GI50 [3] of under 10 nM. The GI50 [4] was under 10 nM, the GI50 [5] was 21.9 nM and the GI50 [6] was 24.6 nM. The GI50 [7] was under 10 nM, the GI50 [8] was 13.4 nM and the GI50 [9] was 292 nM. For the same molecule, the GI50 [10] was 31.8 nM, the GI50 [11] was under 10 nM and the GI50 [12] was 14.6 nM. It also gave a GI50 [13] of under 10 nM, a GI50 [14] of 34.8 nM and a GI50 [15] of 27.5 nM. The GI50 [16] was under 10 nM, the GI50 [17] was 32.8 nM and the GI50 [18] was 26.8 nM. The GI50 [19] was under 10 nM, the GI50 [20] was under 10 nM and the GI50 [21] was under 10 nM. The GI50 [22] was 33.1 nM, the GI50 [23] was under 10 nM and the GI50 [24] was 12.5 nM. For the same molecule, the GI50 [25] was under 10 nM, the GI50 [26] was 11.4 nM and the GI50 [27] was 15.2 nM. It also gave a GI50 [28] of under 10 nM, a GI50 [29] of under 10 nM and a GI50 [30] of under 10 nM. The GI50 [31] was 15.1 nM, the GI50 [32] was 24 nM and the GI50 [33] was under 10 nM. It also gave a GI50 [34] of 18.3 nM, a GI50 [35] of 23.4 nM and a GI50 [36] of 16.4 nM. It also gave a GI50 [37] of 31.5 nM, a GI50 [38] of 55.4 nM and a GI50 [39] of 19.6 nM. For the same molecule, the GI50 [40] was 24.4 nM, the GI50 [41] was under 10 nM and the GI50 [42] was 31.8 nM. For the same molecule, the GI50 [43] was under 10 nM and the IC50 [44] was 38.6 nM.
